Source: ChEMBL document CHEMBL1127802, “Selective inhibitors of monoamine oxidase. 2. Arylamide SAR” (J Med Chem, 1994)
Blank lines part the entries; values can stand above or below the compound they belong to.

Key:
[1] = molecular target: T1, MAO A (monoamine oxidase A) (Rattus norvegicus, UniProt P21396); experiment: Inhibitory activity against monoamine oxidase A (MAO A) from rat brain using a radiometric procedure with [3H]5-HT at 10 uM; details: rat brain monoamine oxidase A preparation, probe [3H]5-HT
T1 sequence (P21396 whole entry): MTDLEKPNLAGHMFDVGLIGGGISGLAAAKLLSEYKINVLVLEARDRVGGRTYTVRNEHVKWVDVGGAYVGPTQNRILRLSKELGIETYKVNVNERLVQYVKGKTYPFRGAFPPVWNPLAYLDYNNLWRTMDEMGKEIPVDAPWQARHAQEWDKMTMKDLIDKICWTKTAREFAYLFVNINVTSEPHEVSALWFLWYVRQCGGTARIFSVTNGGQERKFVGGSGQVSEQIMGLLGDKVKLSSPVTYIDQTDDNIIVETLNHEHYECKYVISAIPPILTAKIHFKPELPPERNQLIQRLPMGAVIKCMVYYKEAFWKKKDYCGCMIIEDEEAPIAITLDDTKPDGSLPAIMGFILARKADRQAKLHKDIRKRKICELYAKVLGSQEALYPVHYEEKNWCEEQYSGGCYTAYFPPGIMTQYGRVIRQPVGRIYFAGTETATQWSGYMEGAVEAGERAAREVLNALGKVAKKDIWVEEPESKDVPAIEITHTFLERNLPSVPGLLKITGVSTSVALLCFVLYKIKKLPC
How it was run: (§1)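 Rat brain mitochondrial MAO extract was preincubated with or without inhibitor for 15 min at 37 °C in 50 mM potassium phosphate, pH 7.4. […] Blanks contained 2 mM pargyline. Reactions were stopped with HCl, products extracted into ethyl acetate/toluene and counted by scintillation. Triplicates were averaged as % inhibition, and IC50 was taken from % inhibition vs log concentration.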

[2] = molecular target: T2, MAO B (monoamine oxidase B) (Rattus norvegicus, UniProt P19643); experiment: (§2) Inhibitory activity against monoamine oxidase B (MAO B) from rat brain using a radiometric procedure with [14C]phenylethylamine at 1 uM; details: rat brain monoamine oxidase B preparation, probe [14C]phenylethylamine
T2 sequence (P19643 whole entry): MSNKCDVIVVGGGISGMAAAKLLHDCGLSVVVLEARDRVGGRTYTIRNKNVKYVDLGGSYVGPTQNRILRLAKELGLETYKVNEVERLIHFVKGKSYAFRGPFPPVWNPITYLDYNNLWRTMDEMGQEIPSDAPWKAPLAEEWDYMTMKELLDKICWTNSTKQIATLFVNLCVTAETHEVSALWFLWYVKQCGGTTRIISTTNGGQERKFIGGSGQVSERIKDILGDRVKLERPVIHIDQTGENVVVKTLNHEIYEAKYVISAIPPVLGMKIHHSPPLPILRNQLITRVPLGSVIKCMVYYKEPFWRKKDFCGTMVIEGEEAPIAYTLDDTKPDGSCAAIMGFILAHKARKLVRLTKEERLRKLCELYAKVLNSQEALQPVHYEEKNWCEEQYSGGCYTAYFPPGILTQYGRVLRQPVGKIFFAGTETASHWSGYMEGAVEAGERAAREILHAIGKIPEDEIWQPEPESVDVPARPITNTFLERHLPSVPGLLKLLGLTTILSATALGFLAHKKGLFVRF
How it was run: (§3)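 Rat brain mitochondrial MAO extract was preincubated ± inhibitor for 15 min at 37 °C in 50 mM potassium phosphate, pH 7.4. […] Pargyline (2 mM) defined blanks. Acid stop, ethyl acetate/toluene extraction and scintillation counting followed. Triplicate means gave % inhibition, and IC50 was extrapolated from % inhibition vs log concentration plots.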

[3] = molecular target: T1, MAO A (monoamine oxidase A); experiment: (§4) Inhibitory activity against monoamine oxidase A (MAO A) from rat brain using a radiometric procedure with [3H]5-HT at 1 uM; details: rat brain monoamine oxidase A preparation, probe [3H]5-HT; how it was run: as §1
[4] = molecular target: T2, MAO B (monoamine oxidase B); experiment: Inhibitory activity against monoamine oxidase B (MAO B) from rat brain using a radiometric procedure with [14C]- phenethylamine at 1 uM; details: rat brain monoamine oxidase B preparation, probe [14C]-phenethylamine; how it was run: as §3
[5] = molecular target: T1, MAO A (monoamine oxidase A); experiment: Inhibitory activity against monoamine oxidase A (MAO A) from rat brain using a radiometric procedure with [3H]- serotonin at 1 uM; details: rat brain monoamine oxidase A preparation, probe [3H]-serotonin; how it was run: as §1
[6] = molecular target: T3, Amine oxidase [flavin-containing] B (Rattus norvegicus, UniProt P19643); experiment: as §2; how it was run: as §3
T3 sequence (P19643 whole entry): T2 sequence (P19643 whole entry)

[7] = molecular target: T4, Amine oxidase [flavin-containing] A (Rattus norvegicus, UniProt P21396); experiment: as §4; how it was run: as §1
T4 sequence (P21396 whole entry): T1 sequence (P21396 whole entry)

[8] = molecular target: T4, Amine oxidase [flavin-containing] A; experiment: Inhibitory activity against monoamine oxidase A (MAO A) from rat brain using a radiometric procedure with [3H]5-HT; how it was run: as §1
[9] = molecular target: T4, Amine oxidase [flavin-containing] A; experiment: Inhibitory activity against monoamine oxidase A (MAO A) from rat brain using a radiometric procedure with [3H]- serotonin.; how it was run: as §1
[10] = molecular target: T3, Amine oxidase [flavin-containing] B; experiment: Inhibitory activity against monoamine oxidase B (MAO B) from rat brain using a radiometric procedure with [14C]- phenethylamine.; how it was run: as §3
[11] = molecular target: T2, MAO B (monoamine oxidase B); experiment: Inhibitory activity against monoamine oxidase B (MAO B) from rat brain using a radiometric procedure with [14C]phenylethylamine at 0.3 uM; details: rat brain monoamine oxidase B preparation, probe [14C]phenylethylamine; how it was run: as §3
[12] = molecular target: T2, MAO B (monoamine oxidase B); experiment: Inhibitory activity against monoamine oxidase B (MAO B) from rat brain using a radiometric procedure with [14C]- phenethylamine at 10 uM; details: rat brain monoamine oxidase B preparation, probe [14C]-phenethylamine; how it was run: as §3
[13] = molecular target: T2, MAO B (monoamine oxidase B); experiment: Inhibitory activity against monoamine oxidase B (MAO B) from rat brain using a radiometric procedure with [14C]phenylethylamine at 10 uM; details: rat brain monoamine oxidase B preparation, probe [14C]phenylethylamine; how it was run: as §3
[14] = molecular target: T3, Amine oxidase [flavin-containing] B; experiment: Inhibitory activity against monoamine oxidase B (MAO B) from rat brain using a radiometric procedure with [14C]- phenethylamine at<10 uM; how it was run: as §3
[15] = molecular target: T1, MAO A (monoamine oxidase A); experiment: Inhibitory activity against monoamine oxidase A (MAO A) from rat brain using a radiometric procedure with [3H]- serotonin at 10 uM; details: rat brain monoamine oxidase A preparation, probe [3H]-serotonin; how it was run: as §1

inhibition [1]: 0%
Compound: Nc1ccc2[nH]c(=O)c3ccccc3c2c1

inhibition at 1 µM [2]: 11% | inhibition [3]: 0%
Compound: CC(=O)Nc1ccc2[nH]c(=O)c3ccccc3c2c1

inhibition at 1 µM [4]: 0% | inhibition at 1 µM [5]: 0%
Compound: CC(=O)Nc1ccc2[nH]ccc2c1

inhibition at 1 µM [2]: 18% | inhibition [3]: 60%
Compound: CC(=O)Nc1ccc2c(c1)S(=O)(=O)c1ccccc1N2C

inhibition [3]: 36%
Compound: CCCC(=O)Nc1ccc2c(c1)[nH]c1ccccc12

inhibition [1]: 80%
Compound: CC(=O)Nc1ccc2c3ccccc3n(CCCN3CCN(C)CC3)c2c1

inhibition [6]: 42% | inhibition [7]: < 1%
Compound: CC(=O)Nc1ccc2[nH]c(C)c(C)c2c1

inhibition at 1 µM [2]: 0% | inhibition [3]: 50%
Compound: CC(=O)NCCc1ccc2c(c1)c1ccccc1n2C

inhibition at 1 µM [2]: 49% | inhibition [3]: 17%
Compound: CC(=O)Nc1ccc2c(c1)S(=O)(=O)c1ccccc1C2

IC50 [8]: 300 nM
Compound: CC(=O)Nc1ccc2c(c1)C(O)c1ccccc1-2 (stereo unspecified)

inhibition at 1 µM [2]: 0% | inhibition [3]: 55%
Compound: CC(=O)Nc1ccc2c(c1)c(O)nc1ccccc12

IC50 [9]: 160 nM | IC50 [10]: 3500 nM
Compound: CC(=O)Nc1ccc2c(c1)C(=O)c1ccccc1C2=O

inhibition at 1 µM [2]: 21% | inhibition [3]: 72%
Compound: CC(=O)Nc1ccc2c(O)c3ccccc3nc2c1

IC50 [9]: 40 nM | inhibition at 1 µM [4]: 8%
Compound: CC(=O)Nc1ccc2c(c1)oc(=O)c1ccccc12

IC50 [8]: 1200 nM
Compound: CCC(=O)Nc1ccc2c(c1)-c1ccccc1S2(=O)=O

inhibition at 1 µM [2]: -27% | inhibition [3]: 37%
Compound: CC(=O)Nc1ccc2c(c1)N(C(C)=O)CC2

inhibition at 0.3 µM [11]: 15% | IC50 [8]: 10 nM
Compound: CCc1ccc2c(c1)C(=O)c1ccc(NC(C)=O)cc1S2(=O)=O

inhibition at 1 µM [2]: 0% | inhibition [3]: 35%
Compound: CC(=O)Nc1ccc2c3c([nH]c2c1)CCCC3

inhibition at 1 µM [2]: 3% | IC50 [8]: 40 nM
Compound: CC(=O)Nc1ccc2c(c1)C(=O)c1ccccc1-2

IC50 [8]: 1100 nM
Compound: O=CNc1ccc2c(c1)[nH]c1ccccc12

IC50 [8]: 1000 nM
Compound: Nc1ccc2c(c1)-c1ccccc1S2(=O)=O

inhibition at 10 µM [12]: 37%
Compound: CC(=O)Nc1ccc2[nH]c3ccccc3c2c1

inhibition at 10 uM [13]: -7% | IC50 [8]: 20 nM
Compound: CCCc1ccc2c(c1)S(=O)(=O)c1cc(NC(C)=O)ccc1C2=O

inhibition at 1 µM [4]: 12% | inhibition at 1 µM [5]: 10%
Compound: CC(=O)Nc1cc2c(ccc3ccccc32)oc1=O

inhibition [3]: 0%
Compound: CC(=O)N(C)c1ccc2c(c1)-c1ccccc1S2(=O)=O

inhibition [14]: 53% | inhibition at 1 µM [5]: 5%
Compound: CC(=O)Nc1cc2ccccc2oc1=O

inhibition at 10 µM [15]: 4% | inhibition at 10 µM [12]: 4%
Compound: CC(=O)Nc1ccc(Nc2ccccc2)c(NC(C)=O)c1

IC50 [8]: 300 nM
Compound: CC(=O)Nc1ccc2c(c1)oc1ccccc12
